Activity calls are given as the source filed them. The calls are words filed in the database; no cut-off is given here.
Key:
P388 [1] = assay: Cytotoxicity against mouse P388 cells; assay type: functional
[2] = Cytotoxicity against human 9KB cells; assay type: functional
L1210 [3] = assay: Cytotoxicity against mouse L1210 cells; assay type: functional
P388 [4] = assay: Antitumor activity against mouse P388 cells allografted in mouse assessed as increase in mouse survival time at 6.5 mg/kg, iv for 4 to 9 days relative to control; assay type: functional
Procedure, shortened: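 Mice bearing P388 leukemia (NCI protocol 3PS31), six mice per test, drug injected daily for 9 days (in some tests for only 6 days). Controls were 20–30 animals receiving no injection. Activity was expressed as mean/median survival time of the test group divided by that of the control group ×100.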

[5] = Cytotoxicity against human 9KB cells relative to camptothecin; assay type: functional
P388 [6] = assay: Cytotoxicity against mouse P388 cells relative to camptothecin; assay type: functional
P388 [7] = assay: Antitumor activity against mouse P388 cells allografted in mouse assessed as increase in mouse survival time at 2.5 mg/kg, iv for 6 days relative to control; assay type: functional
Procedure, shortened: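 NCI P388 protocol 3PS31 in mice, six mice per test group. Drug was injected daily for only 6 days, with 20–30 uninjected controls. The value is the mean or median survival time of treated mice over that of controls ×100, reported as percentage increase in life span.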

L1210 [8] = assay: Antitumor activity against mouse L1210 cells allografted in mouse assessed as increase in mouse survival time at 6.5 mg/kg, iv for 4 to 9 days relative to control; assay type: functional
Procedure, shortened: (§1)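 Run under NCI protocols 3LE21 (L1210) and 3PS31 (P388) in mice, six mice per test group. Drug was injected daily for 9 days, with 20–30 uninjected control animals. Mean or median survival time of the treated group was divided by that of controls and multiplied by 100, then reported as percentage increase in life span.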

L1210 [9] = assay: Cytotoxicity against mouse L1210 cells relative to camptothecin; assay type: functional
P388 [10] = assay: Antitumor activity against mouse P388 cells allografted in mouse assessed as increase in mouse survival time at 1.2 mg/kg, iv for 4 to 9 days relative to control; assay type: functional; procedure, shortened: as §1
L1210 [11] = assay: Antitumor activity against mouse L1210 cells allografted in mouse assessed as increase in mouse survival time at 1.2 mg/kg, iv for 4 to 9 days relative to control; assay type: functional; procedure, shortened: as §1
P388 [12] = assay: Antitumor activity against mouse P388 cells allografted in mouse assessed as increase in mouse survival time at 0.4 mg/kg, iv for 4 to 9 days relative to control; assay type: functional; procedure, shortened: as §1
P388 [13] = assay: Antitumor activity against mouse P388 cells allografted in mouse assessed as increase in mouse survival time at 11.1 mg/kg, iv for 4 to 9 days relative to control; assay type: functional; procedure, shortened: as §1
L1210 [14] = assay: Antitumor activity against mouse L1210 cells allografted in mouse assessed as increase in mouse survival time at 11.1 mg/kg, iv for 4 to 9 days relative to control; assay type: functional; procedure, shortened: as §1
L1210 [15] = assay: Antitumor activity against mouse L1210 cells allografted in mouse assessed as increase in mouse survival time at 0.4 mg/kg, iv for 4 to 9 days relative to control; assay type: functional; procedure, shortened: as §1
HeLa = assay: Antitumor activity against human HeLa cells assessed as inhibition of radioactive thymidine incorporation into acid-insoluble material by DNA sedimentation assay; assay type: functional, cell-based
P388 [16] = assay: Antitumor activity against mouse P388 cells allografted in mouse assessed as increase in mouse survival time at 3.7 mg/kg, iv for 4 to 9 days relative to control; assay type: functional; procedure, shortened: as §1
L1210 [17] = assay: Antitumor activity against mouse L1210 cells allografted in mouse assessed as increase in mouse survival time at 3.7 mg/kg, iv for 4 to 9 days relative to control; assay type: functional; procedure, shortened: as §1
L1210 [18] = assay: Antitumor activity against mouse L1210 cells allografted in mouse assessed as increase in mouse survival time at 4.3 mg/kg, iv for 4 to 9 days relative to control; assay type: functional; procedure, shortened: as §1
[19] = system: Lewis lung carcinoma cell line; assay: Antitumor activity against mouse LLC cells allografted in mouse assessed as increase in mouse survival time at 48 mg/kg, iv for 4 to 9 days relative to control; assay type: functional
Procedure, shortened: (§2)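 Run under NCI protocols 3B131 (B-16 melanocytic melanoma) and 3LL32 (Lewis lung carcinoma) in mice, ten mice per test group. Drug was injected every 4 days, with 20–30 uninjected control animals. Mean or median survival of treated mice over that of controls ×100 was reported as percentage increase in life span.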

B16 [20] = assay: Antitumor activity against mouse B16 cells allografted in mouse assessed as increase in mouse survival time at 14.8 mg/kg, iv for 4 to 9 days relative to control; assay type: functional; procedure, shortened: as §2
[21] = system: Lewis lung carcinoma cell line; assay: Antitumor activity against mouse LLC cells allografted in mouse assessed as increase in mouse survival time at 15.7 mg/kg, iv for 4 to 9 days relative to control; assay type: functional; procedure, shortened: as §2
P388 [22] = assay: Antitumor activity against mouse P388 cells allografted in mouse assessed as increase in mouse survival time at 4.3 mg/kg, iv for 4 to 9 days relative to control; assay type: functional; procedure, shortened: as §1
B16 [23] = assay: Antitumor activity against mouse B16 cells allografted in mouse assessed as increase in mouse survival time at 4.9 mg/kg, iv for 4 to 9 days relative to control; assay type: functional; procedure, shortened: as §2
P388 [24] = assay: Antitumor activity against mouse P388 cells allografted in mouse assessed as increase in mouse survival time at 12.8 mg/kg, iv for 4 to 9 days relative to control; assay type: functional; procedure, shortened: as §1
P388 [25] = assay: Antitumor activity against mouse P388 cells allografted in mouse assessed as increase in mouse survival time at 0.5 mg/kg, iv for 4 to 9 days relative to control; assay type: functional; procedure, shortened: as §1
P388 [26] = assay: Antitumor activity against mouse P388 cells allografted in mouse assessed as increase in mouse survival time at 1.4 mg/kg, iv for 4 to 9 days relative to control; assay type: functional; procedure, shortened: as §1
B16 [27] = assay: Antitumor activity against mouse B16 cells allografted in mouse assessed as increase in mouse survival time at 43.5 mg/kg, iv for 4 to 9 days relative to control; assay type: functional; procedure, shortened: as §2
L1210 [28] = assay: Antitumor activity against mouse L1210 cells allografted in mouse assessed as increase in mouse survival time at 0.5 mg/kg, iv for 4 to 9 days relative to control; assay type: functional; procedure, shortened: as §1
L1210 [29] = assay: Antitumor activity against mouse L1210 cells allografted in mouse assessed as increase in mouse survival time at 12.8 mg/kg, iv for 4 to 9 days relative to control; assay type: functional; procedure, shortened: as §1
L1210 [30] = assay: Antitumor activity against mouse L1210 cells allografted in mouse assessed as increase in mouse survival time at 1.4 mg/kg, iv for 4 to 9 days relative to control; assay type: functional; procedure, shortened: as §1
[31] = system: Lewis lung carcinoma cell line; assay: Antitumor activity against mouse LLC cells allografted in mouse assessed as increase in mouse survival time at 4 mg/kg, iv for 4 to 9 days relative to control; assay type: functional; procedure, shortened: as §2
L1210 [32] = assay: Antitumor activity against mouse L1210 cells allografted in mouse assessed as increase in mouse survival time at 62.5 mg/kg, iv for 4 to 9 days relative to control; assay type: functional; procedure, shortened: as §1
L1210 [33] = assay: Antitumor activity against mouse L1210 cells allografted in mouse assessed as increase in mouse survival time at 5.1 mg/kg, iv for 4 to 9 days relative to control; assay type: functional; procedure, shortened: as §1
L1210 [34] = assay: Antitumor activity against mouse L1210 cells allografted in mouse assessed as increase in mouse survival time at 18.9 mg/kg, iv for 4 to 9 days relative to control; assay type: functional; procedure, shortened: as §1
P388 [35] = assay: Antitumor activity against mouse P388 cells allografted in mouse assessed as increase in mouse survival time at 18.9 mg/kg, iv for 4 to 9 days relative to control; assay type: functional; procedure, shortened: as §1
P388 [36] = assay: Antitumor activity against mouse P388 cells allografted in mouse assessed as increase in mouse survival time at 5.1 mg/kg, iv for 4 to 9 days relative to control; assay type: functional; procedure, shortened: as §1

For `C=CC(=O)OCc1c([C@@](O)(CC)C(=O)NC(C)C)cc2n(c1=O)Cc1cc3ccccc3nc1-2`, the ED50 (P388 [1]) was 3.9 ×10⁻⁴ umol/ml, the ED50 [2] was 6.9 ×10⁻⁵ umol/ml and the ED50 (L1210 [3]) was 7.6 ×10⁻⁴ umol/ml. For the same molecule, the T/C (P388 [4]) was 155%, the Activity [5] was 25% and the Activity (P388 [6]) was 0.45%. It also gave a T/C (P388 [7]) of 165%, a T/C (L1210 [8]) of 125% and an Activity (L1210 [9]) of 2.7%.
Molecule `CC[C@@](O)(C(=O)[O-])c1cc2n(c(=O)c1CO)Cc1cc3ccccc3nc1-2.[Na+]` has a T/C (P388 [10]) of 168%, a T/C (L1210 [11]) of 147% and a T/C (P388 [12]) of 139%. It also gave a T/C (P388 [13]) of 67%, a T/C (L1210 [14]) of 74% and a T/C (L1210 [15]) of 116%. For the same molecule, the inhibition (HeLa) was “Active”, the T/C (P388 [16]) was 85% and the T/C (L1210 [17]) was 114%.
In the case of `CC[C@@](O)(C(=O)NC(C)C)c1cc2n(c(=O)c1COC(C)=O)Cc1cc3ccccc3nc1-2`, the T/C (L1210 [18]) is reported as 147%, the T/C [19] is reported as 156% and the T/C (B16 [20]) is reported as 105%. It also gave a T/C [21] of 166%, a T/C (P388 [22]) of 173% and a T/C (B16 [23]) of 100%. It also gave an EC50 (P388 [1]; Mus musculus, P388, read-out: ED50 (the source's name)) of 7.4 µM, a T/C (P388 [24]) of 97% and a T/C (P388 [25]) of 126%. It also gave a T/C (P388 [26]) of 126%, an ED50 [2] of 7.8 ×10⁻⁴ umol/ml and a T/C (B16 [27]) of 114%. It also gave a T/C (L1210 [28]) of 110%, a T/C (L1210 [29]) of 105% and a T/C (L1210 [30]) of 116%. The Activity [5] was 2.8%, the Activity (P388 [6]) was 0.08% and the T/C [31] was 147%.
With `CC[C@@](O)(C(=O)NC(C)C)c1cc2n(c(=O)c1CN1CCCC1)Cc1cc3ccccc3nc1-2` the T/C (L1210 [32]) was 113%, the T/C (L1210 [33]) was 109% and the ED50 (P388 [1]) was 1.1 ×10⁻⁴ umol/ml. The ED50 [2] was 2.2 ×10⁻⁵ umol/ml, the ED50 (L1210 [3]) was 6.5 ×10⁻⁵ umol/ml and the T/C (L1210 [34]) was 101%. The T/C (P388 [35]) was 126%, the Activity [5] was 7.8% and the Activity (P388 [6]) was 0.13%. For the same molecule, the T/C (P388 [36]) was 111% and the Activity (L1210 [9]) was 23%.
